Bioassay records deposited in PubChem by several laboratories.
Most compounds without a hit are left out; they make up all but 2.3% or so of the library.
TRPC6 activator: activators of mouse TRPC6 channel; Q61143; HEK293-TRPC6 membrane potential dye fluorescence; stronger effect = higher value; B-score at 10 µM; 0.13% of 310,000 active; AID 2550;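 active = B-score of the integrated fluorescence ratio above library mean plus 3 SD, and starting fluorescence ratio within library mean plus 5 SD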;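 note: higher score means more depolarization so channel activation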
TRPC4 block: inhibitors of mouse TRPC4 channel | AID 2247 | HEK293 TRPC4beta/mu-opioid, DAMGO-evoked Fluo4 calcium flux; stronger effect = lower value | B-score at 10 µM | Q9QUQ5 | 0.39% of 300,000 active;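 active = B-score over 3 SD under the library average, no early fluorescence shift, positive overall ratio signal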
Target sequence (Q9QUQ5 whole entry, looked up): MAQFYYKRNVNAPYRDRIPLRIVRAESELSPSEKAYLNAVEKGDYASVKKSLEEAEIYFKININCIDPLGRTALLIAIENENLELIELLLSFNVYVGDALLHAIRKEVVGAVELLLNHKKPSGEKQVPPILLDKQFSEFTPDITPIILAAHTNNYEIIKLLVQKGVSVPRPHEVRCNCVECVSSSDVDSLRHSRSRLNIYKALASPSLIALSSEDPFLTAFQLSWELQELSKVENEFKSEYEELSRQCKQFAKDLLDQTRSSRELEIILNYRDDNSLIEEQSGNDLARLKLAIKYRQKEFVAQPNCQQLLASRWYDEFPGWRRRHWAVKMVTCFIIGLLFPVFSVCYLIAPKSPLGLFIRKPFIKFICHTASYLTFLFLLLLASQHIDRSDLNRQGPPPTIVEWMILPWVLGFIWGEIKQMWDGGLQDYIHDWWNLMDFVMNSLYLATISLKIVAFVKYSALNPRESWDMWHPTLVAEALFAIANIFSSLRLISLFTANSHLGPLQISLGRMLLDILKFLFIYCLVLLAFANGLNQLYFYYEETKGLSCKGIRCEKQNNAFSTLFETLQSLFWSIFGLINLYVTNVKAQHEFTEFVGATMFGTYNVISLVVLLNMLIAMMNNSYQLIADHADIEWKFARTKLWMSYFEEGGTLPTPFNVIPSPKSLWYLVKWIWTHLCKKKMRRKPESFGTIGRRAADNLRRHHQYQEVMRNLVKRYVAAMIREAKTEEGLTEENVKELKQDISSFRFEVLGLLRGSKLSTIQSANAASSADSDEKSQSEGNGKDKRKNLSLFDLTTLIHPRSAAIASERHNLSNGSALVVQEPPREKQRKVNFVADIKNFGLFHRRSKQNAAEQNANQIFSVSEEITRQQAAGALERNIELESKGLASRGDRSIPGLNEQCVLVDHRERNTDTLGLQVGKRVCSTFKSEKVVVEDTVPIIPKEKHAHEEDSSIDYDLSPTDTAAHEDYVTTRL
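Signal: kinetic Fluo4 fluorescence imaging of calcium influx. Material: stable TRPC4beta/mu-opioid receptor HEK293 cells. Probe or stimulus: DAMGO in two steps, submaximal then maximal.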
TRPC4 potent: allosterically enhances the mouse TRPC4 cation channel. Q9QUQ5. HEK293 TRPC4beta/mu-opioid, DAMGO EC20, Fluo-4 Ca2+ flux; stronger effect = higher value. B-score at 10 µM. 0.42% of 310,000 active. AID 2227;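 active = B-score of calcium response area above 5 SD of library B-scores, with initial fluorescence ratio within 5 SD of library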;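 note: B-score of integrated fluorescence ratio over time as area under calcium response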
TRPC6 inhibitor: mouse TRPC6 channel inhibition. Q61143. AID 2553. B-score at 10 µM. HEK293-TRPC6, membrane potential dye, ACh-evoked depolarization; stronger effect = lower value. 1.1% of 310,000 active;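 active = B-score under library mean minus 3 SD, initial fluorescence not abnormally high, positive integrated signal ratio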;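 note: B-score derived from integrated fluorescence ratio over the kinetic read; more negative B-score means stronger inhibition of depolarization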
TRPC4 act: TRPC4 (mouse) channel activation | AID 2237 | 0.49% of 310,000 active | HEK293 TRPC4beta/mu-opioid, Fluo4 calcium fluorescence; stronger effect = higher value | B-score at 10 µM | Q9QUQ5;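 active = B-score above 5 SD of library B-scores, and initial fluorescence ratio not above library mean plus 5 SD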;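 note: positive B-score marks a calcium rise read as TRPC4 activation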
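Assay system – TRPC4beta and mu-opioid receptor HEK293 stable cells · Measured by – Fluo4 fluorescence, kinetic · Schedule – dye loading 45 min room temperature, 110 s kinetic read · Read-out – B-scored integrated calcium fluorescence ratio · Controls – buffer and maximal DAMGO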
CR mimetic SO: lowers age-related superoxide in aged yeast cells | S. cerevisiae aged cells, superoxide DHE fluorescence; stronger effect = lower value | superoxide response (% of plate mean), % at 10 µM | 0.18% of 330,000 active;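 active = superoxide response under a set limit, about three screen SD below normal, cut at about 65% in these data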;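 note: yeast aged for seven days with compound at 30 °C before DHE staining; 100% = average MFI of all compound-treated wells on the plate with controls excluded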
TRPC4 sel inh 2: mouse TRPC4 off-target activity of TRPC6 inhibitors, second screen; inhibition, % at 10 µM; shares compounds with TRPC6 inhibitor; 42% of 920 active; HEK293 TRPC4/MOR, membrane potential dye fluorescence; channel activated by saturating DAMGO dose;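 active = compounds whose fluorescence signal differed from control wells by over 3 SD, either direction, in both duplicate plates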
TRPC4 spec: tests whether TRPC6 inhibitors also affect mouse TRPC4. shares compounds with TRPC6 inhibitor. HEK293 TRPC4/mu-opioid, membrane potential fluorescence. activity change, negative = inhibition, % at 10 µM. 61% of 920 active;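 active = rise or fall in signal beyond 3 SD of buffer-only wells in both replicate plates, either sign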;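 note: integrated kinetic ratio of fluorescence range over baseline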
HEK293 MPD ctr 2-1: parental HEK293 nonspecific activity of TRPC6 inhibitors, second screen; shares compounds with TRPC6 inhibitor; parental HEK293 membrane potential dye fluorescence; maximal acetylcholine challenge after compound addition; signal change vs control, % at 10 µM; 31% of 920 active; AID 2779;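 active = membrane potential signal moving either way by over 3 SD of the maximum-effect control, in both duplicate plates, meaning non-specific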
HEK293 MPD ctr-1: checks TRPC6 inhibitor effects in parental HEK293 cells | shares compounds with TRPC6 inhibitor | parental HEK293 membrane potential dye fluorescence | membrane potential signal change, % at 10 µM | 60% of 920 active | AID 2780;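 active = membrane potential signal shifting up or down by more than 3 SD of buffer-only wells, on both duplicate plates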
HEK293 MPD ctr-2: parental HEK293 nonspecific activity of TRPC6 modulators | AID 488924 | membrane potential signal change, % at 10 µM | shares compounds with TRPC6 inhibitor | membrane potential dye fluorescence | 51% of 2,400 active;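 active = membrane potential signal moves up or down beyond 5 SD from buffer-only wells, on both duplicate plates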
HEK293 MPD ctr 2-2: second check of TRPC6 modulator effects in parental HEK293 cells. inhibition, % at 10 µM. 14% of 2,400 active. membrane potential dye fluorescence; after compound, maximal acetylcholine stimulation. shares compounds with TRPC6 inhibitor. AID 488926;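 active = membrane potential signal drops by more than 5 SD from the mean control signal, in both duplicate plates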;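 note: plate controls were acetylcholine ECmax control wells for no effect and buffer only wells for full effect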
TRPC4 ctr mod: selectivity of TRPC6 modulators against mouse TRPC4; shares compounds with TRPC6 inhibitor; HEK293 TRPC4/mu-opioid, membrane potential fluorescence; percent change from control (negative = decrease, positive = increase), % at 10 µM; 69% of 2,400 active; AID 488927;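 active = membrane potential signal moved up or down beyond 5 SD of buffer control wells, in both duplicate plates, actives on both sides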;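 note: plate controls were assay buffer wells for no effect and DAMGO maximal-effect wells for full effect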
TRPC4/MOR inh 2: mouse TRPC4 off-target activity of TRPC6 modulators, second screen; shares compounds with TRPC6 inhibitor; HEK293 TRPC4/mu-opioid, membrane potential dye fluorescence; stimulated with maximal-effect DAMGO; inhibition, % at 10 µM; 55% of 2,400 active; AID 488928;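 active = drop in membrane potential signal beyond 5 SD of the control wells in both duplicate plates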;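 note: TRPC4 counter screen for TRPC6 hits run under conditions tuned for TRPC6 not TRPC4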
TRPC6 block conf: confirmation of mouse TRPC6 inhibitors. inhibition, % at 10 µM. 43% of 3,300 active. shares compounds with TRPC6 inhibitor. HEK293-TRPC6, membrane potential dye, ACh-evoked depolarization;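 active = fluorescence ratio falls more than 5 SD below the full-stimulation control mean, in both duplicate runs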;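 note: integrated fluorescence ratio of peak minus minimum over baseline after agonist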
TRPC6 act confirm: mouse TRPC6 activator confirmation; shares compounds with TRPC6 inhibitor; HEK293-TRPC6 membrane potential dye fluorescence, FDSS; activation, % at 10 µM; 11% of 2,800 active; AID 488961;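 active = ratio signal rise beyond 5 SD above unstimulated control wells' mean, seen in both duplicate runs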;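 note: plate controls were buffer EC0 wells for no effect and acetylcholine ECmax response for full effect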
* = called active by the depositor; i = inactive; . = no result shown.

SMILES	TRPC6 activator	TRPC4 block	TRPC4 potent	TRPC6 inhibitor	TRPC4 act	CR mimetic SO	HEK293 MPD ctr-2	HEK293 MPD ctr 2-2	TRPC4 ctr mod	TRPC4/MOR inh 2	TRPC6 block conf	TRPC6 act confirm	others
CCCCCCCCn1ccc(=N)cc1	i	i	i	i	i	90	.	.	.	.	.	.
CCCn1c(C)nc2cc(Cl)c(N3CCN(c4nc(-c5ccc(C)cc5)cs4)CC3)cc21	i	i	i	i	i	94	.	.	.	.	.	.
COc1cc(-c2nc3ccc(C)cn3c2Nc2ccc3c(c2)OCCO3)ccc1O	i	i	i	-8.4*	i	82	.	.	.	.	i	i	TRPC4 sel inh 2=54%*;TRPC4 spec=-11%*;HEK293 MPD ctr 2-1=i;HEK293 MPD ctr-1=-322%*
COc1ccc2c(c1)C(C)=CC(C)(C)N2S(=O)(=O)c1ccc(NC(C)=O)cc1	14*	i	i	i	i	97	i	i	10%*	i	i	i
CC(/C=N/NC(=O)CSc1nc2ccccc2n1C)=C\c1ccco1	i	i	i	i	i	87	.	.	.	.	.	.
CN1CCc2cc3c(c4c2[C@H]1[C@H](O)c1ccccc1-4)OCO3	i	i	i	-5.1*	i	.	i	i	-24%*	48%*	i	i
COc1ccc(OCC(O)COc2ccc(OC)cc2)cc1	i	i	i	-6.4*	i	89	i	i	i	i	66%*	.
Cc1cc(-n2cccn2)ccc1CN1CCN(CC(C)C)C(CCO)C1 (stereo not given)	i	i	i	-8.3*	i	108	.	.	.	.	58%*	i	TRPC4 sel inh 2=i;TRPC4 spec=4.3%*;HEK293 MPD ctr 2-1=26%*;HEK293 MPD ctr-1=5.6%*
Cc1cccc(C)c1NC(=S)NC(C)CCc1ccccc1 (stereo not given)	i	i	i	i	i	94	.	.	.	.	.	.
CN1C(=O)/C(=C2/C=Cc3ccccc3N2CCCS(=O)(=O)O)SC1=S	i	i	i	i	i	114	.	.	.	.	.	.
C/C(=N/OC(=O)c1c(-c2ccccc2Cl)noc1C)c1cnccn1	i	i	i	-6*	i	119	108%*	i	21%*	i	52%*	.
CCn1c(SCC(=O)Nc2cccc(OC)c2)nnc1-c1ccc(Cl)cc1	i	i	i	i	i	98	.	.	.	.	.	.
